Square brackets hold non-standard residues; d marks the D form. Peptide text beside a SMILES is read from it. * marks the point of attachment. X1 = O=C(O)c1cc(C(=O)*)ccc1-c1c2ccc(=O)cc-2oc2cc(O)ccc12; Gly(N-(CH2)6NH2) = NCCCCCCNCC(=O)O; Ahx = NCCCCCC(=O)O
How the values were obtained:
Assay type in all cases: cell-based
HeLa = experiment: Cytotoxicity against human HeLa cells after 24 hrs by MTT assay
Procedure, shortened: (§1)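 Cells kept in 10 µM peptoid in medium. Viability read by MTT 24 h after compound addition, absorbance at 570 nm.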

K562 = experiment: Cytotoxicity against human K562 cells after 24 hrs by MTT assay; conditions: k562, 24 h; procedure, shortened: as §1
L929 = experiment: Cytotoxicity against mouse L929 cells after 24 hrs by MTT assay; conditions: l929, 24 h; procedure, shortened: as §1

Measured: Activity

NCCCCCCN(CC(N)=O)C(=O)CN(CCCCCCN)C(=O)CN(CCCCCCN)C(=O)CCCCCNC(=O)c1ccc(-c2c3ccc(=O)cc-3oc3cc(O)ccc23)c(C(=O)O)c1
Non-toxic: all assays above

NCCCCCCN(CC(N)=O)C(=O)CCCCCNC(=O)c1ccc(-c2c3ccc(=O)cc-3oc3cc(O)ccc23)c(C(=O)O)c1
Non-toxic: all assays above

NCCCCCCN(CC(N)=O)C(=O)CN(CCCCCCN)C(=O)CN(CCCCCCN)C(=O)CN(CCCCCCN)C(=O)CN(CCCCCCN)C(=O)CCCCCNC(=O)c1ccc(-c2c3ccc(=O)cc-3oc3cc(O)ccc23)c(C(=O)O)c1
Non-toxic: all assays above

NCCCCCCN(CC(N)=O)C(=O)CN(CCCCCCN)C(=O)CN(CCCCCCN)C(=O)CN(CCCCCCN)C(=O)CN(CCCCCCN)C(=O)CN(CCCCCCN)C(=O)CN(CCCCCCN)C(=O)CCCCCNC(=O)c1ccc(-c2c3ccc(=O)cc-3oc3cc(O)ccc23)c(C(=O)O)c1 ({X1-Ahx}-[Gly(N-(CH2)6NH2)][Gly(N-(CH2)6NH2)][Gly(N-(CH2)6NH2)][Gly(N-(CH2)6NH2)][Gly(N-(CH2)6NH2)][Gly(N-(CH2)6NH2)][Gly(N-(CH2)6NH2)]-NH2)
Non-toxic: all assays above
